Measurements published in ChEMBL document CHEMBL1133390, “Effects of stilbene constituents from rhubarb on nitric oxide production in lipopolysaccharide-activated macrophages” (Bioorg Med Chem Lett, 2000).

What was measured:
Format in all cases: functional
Mus musculus [1] = species: Mus musculus; assay: Inhibitory activity against nitric oxide production in LPS-activated mouse peritoneal macrophages
In short: (§1)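 Peritoneal exudate cells from male ddY mice, 5 × 10^5 cells/well, pre-cultured 1 h at 37 °C in RPMI 1640 with 5% FCS. Nonadherent cells washed off; adherent macrophages (>95%) given 10 µg/mL LPS plus test compound (DMSO, final 0.5%) for 20 h. Nitrite in medium measured by Griess reagent. Inhibition calculated relative to LPS-stimulated and unstimulated wells; IC50 determined graphically (N=4).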

Mus musculus [2] = species: Mus musculus; assay: Compound (at 100 uM) was tested for inhibition against nitric oxide production in LPS-activated mouse peritoneal macrophages; in short: as §1
Mus musculus [3] = species: Mus musculus; assay: Compound was tested for inhibitory activity against nitric oxide production in LPS-activated mouse peritoneal macrophages (*,showed cytotoxicity at 100 uM)
Mus musculus [4] = species: Mus musculus; assay: Compound (at 10 uM) was tested for inhibition against nitric oxide production in LPS-activated mouse peritoneal macrophages
Mus musculus [5] = species: Mus musculus; assay: Compound was tested for inhibitory activity against nitric oxide production in LPS-activated mouse peritoneal macrophages (*,showed cytotoxicity at 30 uM)
Mus musculus [6] = species: Mus musculus; assay: Compound (at 30 uM) was tested for inhibition against nitric oxide production in LPS-activated mouse peritoneal macrophages

Compound	IC50 (Mus musculus [1]) [µM]	inhibition at 100 µM (Mus musculus [2]) [%]	further results
COc1cc(O[C@@H]2O[C@H](CO)[C@@H](O)[C@H](O)[C@H]2O)c2c(O)c(C(C)=O)c(C)cc2c1	69		
Cc1cc(O)c2c(c1)C(=O)c1cccc(O[C@@H]3O[C@H](COC(=O)c4cc(O)c(O)c(O)c4)[C@@H](O)[C@H](O)[C@H]3O)c1C2=O	> 100	31	
OC[C@H]1O[C@@H](Oc2cc(/C=C/c3cc(O)cc(O)c3)ccc2O)[C@H](O)[C@@H](O)[C@@H]1O	> 100	10	
COc1cc(O)cc(/C=C/c2ccc(OC)c(OC)c2)c1			IC50 (Mus musculus [3]): 19 µM
C(=C\c1ccccc1)/c1ccccc1	> 100	21	
COC[C@H]1O[C@@H](Oc2cc(/C=C/c3cc(OC)cc(OC)c3)ccc2OC)[C@H](OC)[C@@H](OC)[C@@H]1OC	27		
COc1cc(/C=C/c2cc(O)cc(O[C@@H]3O[C@H](CO)[C@@H](O)[C@H](O)[C@H]3O)c2)ccc1O	> 100	5	
COc1ccc(/C=C/c2cc(O)cc(O[C@@H]3O[C@H](COC(=O)c4cc(O)c(O)c(O)c4)[C@@H](O)[C@H](O)[C@H]3O)c2)cc1O	11		
Oc1cc(O)cc(CCc2ccc(O)c(O)c2)c1	32		
COc1cc(/C=C/c2ccc(OC)c(O)c2)cc(OC)c1			IC50 (Mus musculus [3]): 23 µM
COc1cc(/C=C/c2ccc(OC)c(OC)c2)cc(OC)c1 [(E)-3,4,3',5'-TETRAMETHOXYSTILBENE]	28		
O=C1c2cccc(O)c2C(=O)c2c(O)cc(CO)cc21 [ALOE-EMODIN]			inhibition at 10 µM (Mus musculus [4]): 38%; IC50 (Mus musculus [5]): > 10 µM
O=C(/C=C/c1ccc(O)c(O)c1)OCCc1ccccc1 [CAFFEIC ACID PHENETHYL ESTER]	40		
Cc1cc(O[C@@H]2O[C@H](CO)[C@@H](O)[C@H](O)[C@H]2O)c2c(c1)C(=O)c1cccc(O)c1C2=O [CHRYSOPHANEIN]	> 100	20	
Cc1cc(O)c2c(c1)C(=O)c1cccc(O)c1C2=O [CHRYSOPHANOL]	> 100	2	
Oc1ccc(CCc2cc(O)cc(O)c2)cc1 [DIHYDRORESVERATROL]	76		
O=C(O)c1cc(O)c(O)c(O)c1 [GALLIC ACID]	63		
COc1ccc(/C=C/c2cc(O)cc(O)c2)cc1 [RESVERATROL 4'-METHYL ETHER]			inhibition at 30 µM (Mus musculus [6]): 13%; IC50 (Mus musculus [3]): > 30 µM
COc1ccc(/C=C/c2cc(O)cc(O[C@@H]3O[C@H](CO)[C@@H](O)[C@H](O)[C@H]3O)c2)cc1O [RHAPONTIN]	> 100	25	
COc1ccc(/C=C/c2cc(OC)cc(OC)c2)cc1 [TRISMETHOXYRESVERATROL]	22		

Continued, in another order:

IC50 (Mus musculus [1]) [µM]	Compound	inhibition at 100 µM (Mus musculus [2]) [%]	further results
> 100	OC[C@H]1O[C@@H](Oc2cc(CCc3cc(O)cc(O)c3)ccc2O)[C@H](O)[C@@H](O)[C@@H]1O	6	
49	COc1ccc(CCc2cc(O)cc(O)c2)cc1O		
63	COc1cc(/C=C/c2cc(O)cc(O)c2)ccc1O		
> 100	COc1ccc(CCc2cc(O)cc(O[C@@H]3O[C@H](CO)[C@@H](O)[C@H](O)[C@H]3O)c2)cc1O	8	
48	COc1ccc(/C=C/c2cc(O)cc(O)c2)cc1O		
> 100	COc1ccc(/C=C/c2cc(O)cc(O[C@@H]3O[C@H](CO)[C@@H](O)[C@H](O)[C@H]3O)c2)cc1	13	
13	COc1ccc(/C=C/c2cc(O)cc(O[C@@H]3O[C@H](CO)[C@@H](O)[C@H](O)[C@H]3OC(=O)c3cc(O)c(O)c(O)c3)c2)cc1O		
> 100	O=C1c2cccc(O)c2C(=O)c2c(O[C@@H]3O[C@H](CO)[C@@H](O)[C@H](O)[C@H]3O)cc(CO)cc21	46	
5.8	COC[C@H]1O[C@@H](Oc2cc(/C=C/c3ccc(OC)c(OC)c3)cc(OC)c2)[C@H](OC)[C@@H](OC)[C@@H]1OC		
> 100	c1ccc(CCc2ccccc2)cc1	26	
23	Oc1cc(O)cc(/C=C/c2ccc(O)c(O)c2)c1 [PICEATANNOL]		
> 100	Cc1cc(O)c2c(c1)C(=O)c1cccc(O[C@@H]3O[C@H](CO)[C@@H](O)[C@H](O)[C@H]3O)c1C2=O [PULMATIN]	31	
68	Oc1ccc(/C=C/c2cc(O)cc(O)c2)cc1 [RESVERATROL]		
